In ChEMBL document CHEMBL4024770, “Augmentation of Anticancer Drug Efficacy in Murine Hepatocellular Carcinoma Cells by a Peripherally Acting Competitive N-Methyl-d-aspartate (NMDA) Receptor Antagonist” (J Med Chem, 2017):

What was measured:
[1] = target: Glutamate receptor ionotropic, kainate 3 (Rattus norvegicus, UniProt P42264); test: Displacement of [3H]-KA from recombinant homomeric rat GluK3a receptor expressed in baculovirus infected Sf9 insect cell membranes by scintillation counting method
[2] = Displacement of [3H]-AMPA from AMPA receptor in Sprague-Dawley rat brain synaptosomes after 30 mins by scintillation counting method; type: subcellular
[3] = Displacement of [3H]-CGP-39653 from NMDA receptor in Sprague-Dawley rat brain synaptosomes after 60 mins by scintillation counting method; type: subcellular
[4] = target: Glutamate NMDA receptor; Grin1/Grin2a (Rattus norvegicus, UniProt P35439+Q00959); test: Antagonist activity at recombinant rat GluN1a/GluN2A expressed in Xenopus laevis oocytes assessed as inhibition of glycine/glutamate-mediated current responses by two-electrode voltage clamp method; type: cell-based
Procedure, shortened: (§1)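 Xenopus oocytes were injected with rat GluN1 and GluN2A–D cRNA (1:2) and recorded 2–6 days later by TEVC at room temperature, −40 mV, in Ba2+-containing recording solution, pH 7.4. Currents were evoked by 100 μM glycine plus glutamate at 2–3× EC50: 10 μM for GluN2A, 3 μM for GluN2B and GluN2C, 1 μM for GluN2D. IC50 from Hill fits per oocyte; Ki estimated.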

[5] = target: Ionotropic glutamate receptor NMDA 1/2D (Rattus norvegicus, UniProt P35439+Q62645); test: Antagonist activity at recombinant rat GluN1a/GluN2D expressed in Xenopus laevis oocytes assessed as inhibition of glycine/glutamate-mediated current responses by two-electrode voltage clamp method; type: cell-based; procedure, shortened: as §1
Plasma [6] = test: AUC (0 to 240 mins) in mouse plasma at 10 mg/kg, ip administered as bolus dose by LC-MS/MS analysis; type: ADME, organism-based; set-up: time < 4 hr, dose 10 mg/kg, route intraperitoneal; settings: in vivo, 4 h
Procedure, shortened: (§2)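 Adult male mice (25 ± 5 g) given a single 10 mg/kg i.p. bolus, prepared as a 5.0 mM solution in 0.9% NaCl. Animals were decapitated at five time points between 10 and 240 min. Plasma was precipitated with acetonitrile containing internal standard. Brain and liver were homogenized in water (1:3) and precipitated the same way. Analysis by LC-MS/MS, with AUC0–240, Cmax, tmax, t½β and liver/plasma ratio derived from the concentration-time data.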

Plasma [7] = test: Tmax in mouse plasma at 10 mg/kg, ip administered as bolus dose by LC-MS/MS analysis; type: ADME, organism-based; settings: in vivo; procedure, shortened: as §2
Plasma [8] = test: Elimination half life in mouse plasma at 10 mg/kg, ip administered as bolus dose by LC-MS/MS analysis; type: ADME, organism-based; settings: in vivo; procedure, shortened: as §2
Liver [9] = test: Cmax in mouse liver at 10 mg/kg, ip administered as bolus dose by LC-MS/MS analysis; type: ADME, organism-based; set-up: dose 10 mg/kg, route intraperitoneal; settings: in vivo; procedure, shortened: as §2
Liver [10] = test: Elimination half life in mouse liver at 10 mg/kg, ip administered as bolus dose by LC-MS/MS analysis; type: ADME, organism-based; settings: in vivo; procedure, shortened: as §2
Brain [11] = test: Cmax in mouse brain at 10 mg/kg, ip administered as bolus dose measured at 30 mins by LC-MS/MS analysis; type: ADME, organism-based; set-up: dose 10 mg/kg, route intraperitoneal; settings: in vivo, 0.5 h; procedure, shortened: as §2
Brain [12] = test: Tmax in mouse brain at 10 mg/kg, ip administered as bolus dose by LC-MS/MS analysis; type: ADME, organism-based; settings: in vivo; procedure, shortened: as §2
Mus musculus [13] = test: Toxicity in mouse assessed as behavioral changes at 10 mg/kg, ip administered as bolus dose; type: organism-based; settings: in vivo
Mus musculus [14] = species: Mus musculus; test: Antagonist activity at NMDA receptor in Nras driven p53 deficient mouse HCC cell membranes assessed as PGE2 levels at 10 uM after 24 hrs by LC-MS/MS method relative to control; set-up: scale not given: the % may be the effect or the level left
Procedure, shortened: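 Mouse Nras-driven p53−/− HCC cells in DMEM with 2 mM L-glutamine, 10% heat-inactivated FBS and penicillin/streptomycin. Cells incubated 24 h with or without antagonist, either without LPS or with 2.5 μg/mL LPS in the growth medium. Cells washed three times with ice-cold HBSS and lysed in acetonitrile on ice. PGE₂ in lysates measured by LC-MS/MS (LLOQ 1 nM) and expressed as % of control; n=3.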

Mus musculus [15] = species: Mus musculus; test: Antagonist activity at NMDA receptor in Nras driven p53 deficient mouse HCC cell membranes assessed as Slc2a1 protein expression levels at 10 uM by […] analysis relative to control; set-up: scale not given: the % may be the effect or the level left
Procedure, shortened: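 Mouse Nras-driven p53−/− HCC cells in DMEM with 10% FBS, exposed 48 h with or without 10 μM antagonist, washed, pelleted and snap-frozen. Crude membrane fraction isolated. 50 μg protein reduced, alkylated, precipitated, then Lys-C digested (3 h, rt) and trypsin digested (1:100, 37°C, 16 h). One unique peptide per transporter quantified by multiplexed SRM/MRM LC-MS/MS against stable isotope-labelled standards. Unpaired two-tailed t-test versus control, n=4.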

Mus musculus [16] = species: Mus musculus; test: Antagonist activity at NMDA receptor in Nras driven p53 deficient mouse HCC cell membranes assessed as Slc7a5 protein expression levels at 10 uM by SMR/MRM analysis relative to control; set-up: scale not given: the % may be the effect or the level left
Procedure, shortened: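 Nras p53−/− mouse HCC cells were exposed to 10 μM for 48 h, washed, and pelleted. Crude membrane fractions (50 μg protein) were denatured in guanidine, reduced/alkylated and precipitated. They were then digested with Lys-C (rt, 3 h) and trypsin (37 °C, 16 h) with stable-isotope peptide standards. Slc7a5 was quantified by multiplexed SRM/MRM LC-MS/MS, one unique peptide per protein. Mean ± SEM, n=4, versus control.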

Mus musculus [17] = species: Mus musculus; test: (§3) Antagonist activity at NMDA receptor in Nras driven p53 deficient mouse HCC cell membranes assessed as decrease in Abcb1 protein expression levels by measuring [3H]-digoxin accumulation at 10 uM preincubated for 24 hrs followed by compound wash out and addition of [3H]-digoxin measured after 30 mins by scintillation counting method relative to control; set-up: scale not given: the % may be the effect or the level left
Procedure, shortened: (§4)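 Nras p53−/− HCC cells (1 × 10⁵/well) were pretreated 24 h with or without 10 μM. They were then washed 3× in warm HBSS (choline chloride, pH 7.4) and incubated at 37 °C with probe in HBSS. Incubation was 30 min for [3H]-digoxin, 20 μM fluorescein or 10 μM sorafenib, and 5 min for [14C]-L-leucine or [14C]-D-glucose. Cells were washed ice-cold and lysed in 0.1 M NaOH. Read-out was scintillation, fluorescence or LC-MS/MS, normalized to protein.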

Mus musculus [18] = species: Mus musculus; test: as §3, with “Abcb1/Abcg2” for “Abcb1”, “sorafenib” for “[3H]-digoxin”, “LC/MS-MS” for “scintillation counting”; set-up: scale not given: the % may be the effect or the level left; procedure, shortened: as §4
Mus musculus [19] = species: Mus musculus; test: as §3, with “Slc7a5” for “Abcb1”, “[14C]-L-leucine” for “[3H]-digoxin”, “5” for “30”; set-up: scale not given: the % may be the effect or the level left; procedure, shortened: as §4
Mus musculus [20] = species: Mus musculus; test: Antagonist activity at NMDA receptor in Nras driven p53 deficient mouse HCC cell membranes assessed as potentiation of 1 uM sorafenib-mediated antiproliferative activity by measuring cell viability at 100 uM after 72 hrs by resazurin assay (reference value: […] +/- […]%)
Mus musculus [21] = species: Mus musculus; test: Antagonist activity at NMDA receptor in Nras driven p53 deficient mouse HCC cell membranes assessed as potentiation of 5 uM sorafenib-mediated antiproliferative activity by measuring cell viability at 100 uM after 72 hrs by resazurin assay (reference value: […] +/- […]%)

Chain of Glutamate NMDA receptor; Grin1/Grin2a (Q00959 whole entry, other chains not shown): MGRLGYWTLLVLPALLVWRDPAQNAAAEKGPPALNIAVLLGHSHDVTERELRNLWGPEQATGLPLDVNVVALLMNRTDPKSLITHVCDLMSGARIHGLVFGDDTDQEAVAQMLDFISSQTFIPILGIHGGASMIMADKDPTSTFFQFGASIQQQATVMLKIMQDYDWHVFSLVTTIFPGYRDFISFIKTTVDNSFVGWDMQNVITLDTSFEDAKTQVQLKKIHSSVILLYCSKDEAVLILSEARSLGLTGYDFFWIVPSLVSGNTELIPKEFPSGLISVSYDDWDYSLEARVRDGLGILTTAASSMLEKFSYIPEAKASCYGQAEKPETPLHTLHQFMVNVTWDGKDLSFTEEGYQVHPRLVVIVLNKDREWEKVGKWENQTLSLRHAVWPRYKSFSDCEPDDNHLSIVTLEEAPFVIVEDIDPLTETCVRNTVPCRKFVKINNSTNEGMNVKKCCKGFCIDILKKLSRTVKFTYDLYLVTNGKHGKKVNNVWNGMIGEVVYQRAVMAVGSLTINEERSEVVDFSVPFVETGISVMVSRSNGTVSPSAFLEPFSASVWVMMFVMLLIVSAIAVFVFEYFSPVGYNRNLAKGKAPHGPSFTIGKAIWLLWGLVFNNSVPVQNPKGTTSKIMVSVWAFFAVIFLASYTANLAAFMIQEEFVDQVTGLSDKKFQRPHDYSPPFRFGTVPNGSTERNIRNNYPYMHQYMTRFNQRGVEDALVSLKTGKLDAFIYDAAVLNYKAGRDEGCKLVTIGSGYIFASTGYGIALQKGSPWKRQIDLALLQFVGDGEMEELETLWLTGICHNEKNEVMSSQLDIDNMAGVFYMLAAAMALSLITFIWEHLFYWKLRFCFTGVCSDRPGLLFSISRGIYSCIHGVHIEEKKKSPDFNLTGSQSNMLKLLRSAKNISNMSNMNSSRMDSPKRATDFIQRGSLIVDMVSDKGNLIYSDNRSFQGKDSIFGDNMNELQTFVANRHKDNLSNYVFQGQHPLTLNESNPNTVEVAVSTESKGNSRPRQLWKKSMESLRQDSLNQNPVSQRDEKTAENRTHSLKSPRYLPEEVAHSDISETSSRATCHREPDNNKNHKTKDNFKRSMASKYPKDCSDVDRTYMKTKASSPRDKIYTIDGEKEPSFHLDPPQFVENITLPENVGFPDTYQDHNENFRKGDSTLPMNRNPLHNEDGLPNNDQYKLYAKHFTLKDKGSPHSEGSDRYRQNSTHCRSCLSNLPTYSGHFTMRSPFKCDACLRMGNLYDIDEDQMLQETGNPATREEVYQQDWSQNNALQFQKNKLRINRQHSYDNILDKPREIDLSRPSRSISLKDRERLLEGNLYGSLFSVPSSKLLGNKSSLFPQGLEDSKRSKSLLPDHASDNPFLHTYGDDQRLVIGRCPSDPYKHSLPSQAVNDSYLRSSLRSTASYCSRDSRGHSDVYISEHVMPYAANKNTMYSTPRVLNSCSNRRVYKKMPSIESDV
Chain of Ionotropic glutamate receptor NMDA 1/2D (Q62645 whole entry, other chains not shown): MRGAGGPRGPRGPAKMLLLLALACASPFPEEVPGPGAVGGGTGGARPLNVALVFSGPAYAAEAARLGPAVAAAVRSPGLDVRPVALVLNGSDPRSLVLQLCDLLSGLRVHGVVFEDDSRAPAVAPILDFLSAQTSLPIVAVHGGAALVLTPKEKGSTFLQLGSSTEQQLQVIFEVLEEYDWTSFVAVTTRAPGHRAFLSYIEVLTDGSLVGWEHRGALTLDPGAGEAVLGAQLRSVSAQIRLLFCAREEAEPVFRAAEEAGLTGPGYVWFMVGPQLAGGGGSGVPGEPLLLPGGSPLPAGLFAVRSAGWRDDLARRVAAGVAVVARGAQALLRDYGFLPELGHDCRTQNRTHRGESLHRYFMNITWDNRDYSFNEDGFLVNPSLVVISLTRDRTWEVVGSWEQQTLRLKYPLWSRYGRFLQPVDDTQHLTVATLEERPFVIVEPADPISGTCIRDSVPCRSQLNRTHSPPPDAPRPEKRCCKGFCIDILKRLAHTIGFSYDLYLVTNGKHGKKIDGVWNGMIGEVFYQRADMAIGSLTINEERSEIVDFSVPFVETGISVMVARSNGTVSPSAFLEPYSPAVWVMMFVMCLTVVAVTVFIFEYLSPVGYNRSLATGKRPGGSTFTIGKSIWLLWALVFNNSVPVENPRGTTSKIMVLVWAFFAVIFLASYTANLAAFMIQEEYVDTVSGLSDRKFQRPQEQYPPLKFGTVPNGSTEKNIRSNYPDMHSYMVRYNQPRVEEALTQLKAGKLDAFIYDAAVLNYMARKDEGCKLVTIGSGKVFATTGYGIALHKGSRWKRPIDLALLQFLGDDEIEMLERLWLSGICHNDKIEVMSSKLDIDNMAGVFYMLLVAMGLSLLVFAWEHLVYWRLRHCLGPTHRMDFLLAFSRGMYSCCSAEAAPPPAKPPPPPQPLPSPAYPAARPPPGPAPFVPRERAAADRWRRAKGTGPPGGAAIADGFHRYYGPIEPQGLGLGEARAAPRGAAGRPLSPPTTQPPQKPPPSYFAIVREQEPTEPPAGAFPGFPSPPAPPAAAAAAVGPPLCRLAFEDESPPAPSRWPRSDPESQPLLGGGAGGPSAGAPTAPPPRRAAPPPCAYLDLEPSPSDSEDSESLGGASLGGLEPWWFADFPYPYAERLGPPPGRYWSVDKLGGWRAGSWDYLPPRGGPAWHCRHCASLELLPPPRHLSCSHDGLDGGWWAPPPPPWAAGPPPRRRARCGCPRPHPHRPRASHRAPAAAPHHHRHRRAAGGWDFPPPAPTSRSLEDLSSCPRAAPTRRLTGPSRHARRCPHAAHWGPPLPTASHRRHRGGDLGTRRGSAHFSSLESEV
Chain of Glutamate receptor ionotropic, kainate 3 (P42264 whole entry): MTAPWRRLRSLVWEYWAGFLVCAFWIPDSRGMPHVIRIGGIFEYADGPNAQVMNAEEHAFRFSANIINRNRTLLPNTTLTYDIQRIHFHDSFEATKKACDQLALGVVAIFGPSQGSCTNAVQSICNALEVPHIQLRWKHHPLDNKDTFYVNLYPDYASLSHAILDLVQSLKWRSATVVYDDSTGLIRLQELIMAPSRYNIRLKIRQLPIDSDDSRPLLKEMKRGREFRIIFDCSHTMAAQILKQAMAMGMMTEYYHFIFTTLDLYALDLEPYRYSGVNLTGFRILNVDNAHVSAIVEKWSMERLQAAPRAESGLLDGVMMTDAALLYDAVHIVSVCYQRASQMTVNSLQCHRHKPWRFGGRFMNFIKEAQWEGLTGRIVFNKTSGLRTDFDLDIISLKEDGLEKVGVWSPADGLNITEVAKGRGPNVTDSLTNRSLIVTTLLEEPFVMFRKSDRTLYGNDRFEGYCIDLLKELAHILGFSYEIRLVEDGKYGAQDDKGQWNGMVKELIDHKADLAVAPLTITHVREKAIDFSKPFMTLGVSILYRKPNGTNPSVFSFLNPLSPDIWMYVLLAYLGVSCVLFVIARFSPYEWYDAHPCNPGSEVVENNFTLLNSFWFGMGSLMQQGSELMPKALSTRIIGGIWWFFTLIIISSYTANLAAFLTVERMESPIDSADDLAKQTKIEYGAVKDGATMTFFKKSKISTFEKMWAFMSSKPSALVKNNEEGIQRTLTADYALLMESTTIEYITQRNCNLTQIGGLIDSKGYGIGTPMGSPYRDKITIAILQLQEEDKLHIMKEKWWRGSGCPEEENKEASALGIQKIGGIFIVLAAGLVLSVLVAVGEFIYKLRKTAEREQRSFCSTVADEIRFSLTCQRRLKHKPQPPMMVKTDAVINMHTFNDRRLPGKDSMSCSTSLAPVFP

Ki [1]: 131 µM | IC50 [2]: > 100 µM | Ki [3]: 0.63 µM | pKi [3]: 6.22 | IC50 [4]: 15 µM | Ki [4]: 4.7 µM | IC50 [5]: 170 µM | Ki [5]: 41 µM | AUC (Plasma [6]): 3020 nmol·min/g | Tmax (Plasma [7]): 15 min | beta t1/2 (Plasma [8]): 30 min | Cmax (Liver [9]): 8.7 nmol/g | beta t1/2 (Liver [10]): 36 min | Cmax (Brain [11]): 0.3 nmol/g | Tmax (Brain [12]): 30 min | Activity (Mus musculus [14]): 68% | Activity (Mus musculus [15]): 42% | Activity (Mus musculus [16]): 24% | Activity (Mus musculus [17]): 149% | Activity (Mus musculus [18]): 152% | Activity (Mus musculus [19]): 81%
Structure (SMILES): Cl.O=C(O)c1cc([C@H]2CCN[C@@H]2C(=O)O)ccc1Cl
Activity (Mus musculus [13]): Non-Toxic | Activity (Mus musculus [20]): 33% | Activity (Mus musculus [21]): 35%
